Laboratory results: ChEMBL document CHEMBL1136991, “Novel potent BRAF inhibitors: toward 1 nM compounds through optimization of the central phenyl ring” (J Med Chem, 2009)
The source made the active and inactive calls. The calls are words filed in the database; no cut-off is given here.

Assays:
[1] = Growth inhibition of human WM266.4 cells expressing BRAF V600E mutant after 5 days by SRB assay; type: functional; settings: WM 266-4, 120 h
Outline: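 WM266.4 human melanoma cells, which are driven by mutant BRAF, were assayed for proliferation by sulforhodamine B (SRB) staining; the value is a GI50.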

[2] = target: T1, Serine/threonine-protein kinase B-raf (Homo sapiens, UniProt P15056, V600E); test: Inhibition of BRAF V600E mutant-mediated ERK phosphorylation in human WM266.4 cells; type: cell-based
T1 sequence (P15056 2-766 V600E limits assumed): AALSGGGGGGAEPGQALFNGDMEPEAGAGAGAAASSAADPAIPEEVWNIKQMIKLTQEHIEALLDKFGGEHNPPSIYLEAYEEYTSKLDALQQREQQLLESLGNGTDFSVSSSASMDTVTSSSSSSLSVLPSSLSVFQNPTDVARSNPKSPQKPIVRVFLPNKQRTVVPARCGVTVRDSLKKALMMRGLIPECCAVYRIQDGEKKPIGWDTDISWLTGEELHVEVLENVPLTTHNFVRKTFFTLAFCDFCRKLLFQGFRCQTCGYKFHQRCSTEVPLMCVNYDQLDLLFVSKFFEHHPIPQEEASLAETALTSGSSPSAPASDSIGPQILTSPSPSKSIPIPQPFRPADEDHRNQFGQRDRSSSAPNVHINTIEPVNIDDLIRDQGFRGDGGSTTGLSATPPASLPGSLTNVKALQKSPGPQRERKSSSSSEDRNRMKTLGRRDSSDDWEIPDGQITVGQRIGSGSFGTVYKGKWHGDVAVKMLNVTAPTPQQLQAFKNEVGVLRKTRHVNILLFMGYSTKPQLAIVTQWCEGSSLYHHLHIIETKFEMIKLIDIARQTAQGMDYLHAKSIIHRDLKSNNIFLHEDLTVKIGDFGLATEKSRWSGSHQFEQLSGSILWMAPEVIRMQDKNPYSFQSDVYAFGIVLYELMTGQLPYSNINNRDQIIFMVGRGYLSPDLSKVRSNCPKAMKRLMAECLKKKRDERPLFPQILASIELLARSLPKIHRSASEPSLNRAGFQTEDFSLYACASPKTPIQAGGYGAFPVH
Outline: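 Cellular pathway read-out: ERK phosphorylation (pERK) was measured in WM266.4 melanoma cells and reported as an IC50.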

[3] = target: T1, Serine/threonine-protein kinase B-raf; test: Inhibition of BRAF V600E mutant
Outline: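 Purified, isolated V600E BRAF enzyme assayed in vitro; potency reported as IC50.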

WM1361 = test: Growth inhibition of human WM1361 cells expressing NRAS mutant after 5 days by SRB assay; type: functional, cell-based

Row | Compound | GI50 [1] [nM] | IC50 [2] [nM] | IC50 [3] [nM] | Activity (WM1361)
1 | Cn1c(=O)[nH]c2nccc(Oc3ccc(NC(=O)c4cccc(OC(F)(F)F)c4)c4ccccc34)c21 | 12000 | 31000 | 5200 | –
2 | O=C(Nc1ccc(Oc2ccnc3[nH]c(=O)[nH]c23)c(F)c1)Nc1ccc(Cl)c(C(F)(F)F)c1 | – | 34000 | 47 | –
3 | Cc1c(NC(=O)Nc2ccc(Cl)c(C(F)(F)F)c2)ccc(Oc2ccnc3[nH]c(=O)[nH]c23)c1C | 2000 | 3900 | 56 | –
4 | O=C(Nc1ccc(Oc2ccnc3[nH]c(=O)[nH]c23)cc1F)Nc1cc(C(F)(F)F)ccc1F | 1150 | 1290 | 7 | –
5 | O=C(Nc1ccc(F)c(F)c1)Nc1ccc(Oc2ccnc3[nH]c(=O)[nH]c23)c2ccccc12 | 5500 | > 100000 | 220 | –
6 | COc1cc(NC(=O)Nc2cccc(C(F)(F)F)c2)ccc1Oc1ccnc2[nH]c(=O)[nH]c12 | > 100000 | 29400 | 16 | –
7 | Cn1c(=O)[nH]c2c(Oc3ccc(NC(=O)Nc4cc(C(F)(F)F)ccc4F)c4ccccc34)ccnc21 | 730 | 2000 | 167 | –
8 | O=C(Cc1cccc(OC(F)(F)F)c1)Nc1ccc(Oc2ccnc3[nH]c(=O)[nH]c23)c2ccccc12 | 3100 | > 100000 | > 10000 | –
9 | CNC(=O)c1cc(Oc2ccc(NC(=O)Nc3ccc(Cl)c(C(F)(F)F)c3)cc2)ccn1 | – | – | – | inactive
10 | Cc1cc(NC(=O)Nc2ccc(Cl)c(C(F)(F)F)c2)ccc1Oc1ccnc2[nH]c(=O)[nH]c12 | 1790 | 59000 | 23 | –
11 | Cc1cc(Oc2ccnc3[nH]c(=O)[nH]c23)ccc1NC(=O)Nc1ccc(Cl)c(C(F)(F)F)c1 | 5900 | 4720 | 37 | –
12 | Cn1c(=O)[nH]c2c(Oc3ccc(NC(=O)Nc4cccc(C(C)(C)C)c4)c4ccccc34)ccnc21 | > 100000 | 46000 | 430 | –
13 | Cn1c(=O)[nH]c2nccc(Oc3ccc(NC(=O)Nc4cccc(SC(F)(F)F)c4)c4ccccc34)c21 | 1200 | 1460 | 24 | –
14 | CS(=O)(=O)c1cc(Oc2ccnc3[nH]c(=O)[nH]c23)ccc1NC(=O)Nc1ccc(Cl)c(C(F)(F)F)c1 | 11900 | 11000 | 90 | –
15 | O=C(Nc1ccc(Oc2ccnc3[nH]c(=O)[nH]c23)cc1)Nc1ccc(Cl)c(C(F)(F)F)c1 | 4200 | 2390 | – | –
16 | O=C(Cc1cccc(C(F)(F)F)c1)Nc1ccc(Oc2ccnc3[nH]c(=O)[nH]c23)c2ccccc12 | – | > 100000 | > 10000 | –
17 | O=C(Nc1cc(C(F)(F)F)ccc1N1CCOCC1)Nc1ccc(Oc2ccnc3[nH]c(=O)[nH]c23)c2ccccc12 | 291 | 346 | 14 | –
18 | Cn1c(=O)[nH]c2nccc(Oc3ccc(NC(=O)Nc4ccc(Cl)c(C(F)(F)F)c4)c(F)c3)c21 | 100000 | 21000 | 10 | –
19 | Cn1c(=O)[nH]c2nccc(Oc3ccc(NC(=O)c4cccc(SC(F)(F)F)c4)c4ccccc34)c21 | 7600 | 18400 | 4600 | –

Row | Compound | GI50 [1] [nM] | IC50 [2] [nM] | IC50 [3] [nM] | Activity (WM1361)
20 | O=C(Nc1ccc(Cl)c(C(F)(F)F)c1)Nc1ccc(Oc2ccnc3[nH]c(=O)[nH]c23)cc1C(F)(F)F | 930 | 3580 | 22 | –
21 | CSc1cc(Oc2ccnc3[nH]c(=O)[nH]c23)ccc1NC(=O)Nc1ccc(Cl)c(C(F)(F)F)c1 | 470 | 610 | 1 | –
22 | CSc1cc(Oc2ccnc3[nH]c(=O)[nH]c23)ccc1NC(=O)Nc1cc(C(F)(F)F)ccc1F | 2600 | 3060 | 12 | –
23 | COc1cc(Oc2ccnc3[nH]c(=O)[nH]c23)ccc1NC(=O)Nc1ccc(Cl)c(C(F)(F)F)c1 | – | > 100000 | 106 | –
24 | O=C(Nc1cccc(F)c1)Nc1ccc(Oc2ccnc3[nH]c(=O)[nH]c23)c2ccccc12 | 290 | 214 | 37 | –
25 | CN(C)c1cc(Oc2ccnc3[nH]c(=O)[nH]c23)ccc1NC(=O)Nc1ccc(Cl)c(C(F)(F)F)c1 | 5340 | 20700 | 10000 | –
26 | O=C(Nc1ccc(Cl)c(C(F)(F)F)c1)Nc1ccc(Oc2ccnc3[nH]c(=O)[nH]c23)cc1-c1ccccc1 | 5100 | > 100000 | 6500 | –
27 | Cn1c(=O)[nH]c2nccc(Oc3ccc(NC(=O)Nc4cccc(C(F)(F)F)c4)c4ccccc34)c21 | 810 | 600 | 10 | –
28 | O=C(Nc1ccc(Cl)c(C(F)(F)F)c1)Nc1ccc(Oc2ccnc3[nH]c(=O)[nH]c23)cc1Cl | 2000 | 1330 | 23 | –
29 | O=C(Nc1ccc(Cl)c(C(F)(F)F)c1)Nc1ccc(Oc2ccnc3[nH]c(=O)[nH]c23)cc1F | 1530 | 2170 | 8 | –
30 | Cn1c(=O)[nH]c2nccc(Oc3ccc(NC(=O)Nc4cccc(C(C)(C)C)c4)c4ccccc34)c21 | 1130 | 1060 | 37 | –
31 | Cn1c(=O)[nH]c2c(Oc3ccc(NC(=O)Nc4ccc(Cl)c(C(F)(F)F)c4)c4ccccc34)ccnc21 | 2300 | 3140 | 156 | –
32 | O=C(Nc1cccc(SC(F)(F)F)c1)Nc1ccc(Oc2ccnc3[nH]c(=O)[nH]c23)cc1F | 1190 | 4150 | 7 | –
33 | O=C(Nc1ccc(Cl)c(C(F)(F)F)c1)Nc1ccc(Oc2ccnc3[nH]c(=O)[nH]c23)c2ccccc12 | 470 | 559 | 30 | –
34 | Cn1c(=O)[nH]c2nccc(Oc3ccc(NC(=O)Nc4cc(C(F)(F)F)ccc4F)c4ccccc34)c21 | 490 | 810 | 17 | –
35 | O=C(Nc1cccc(C(F)(F)F)c1)Nc1ccc(Oc2ccnc3[nH]c(=O)[nH]c23)cc1F | 1610 | 3450 | 12 | –
36 | O=C(Nc1cccc(C(F)(F)F)c1)Nc1ccc(Oc2ccnc3[nH]c(=O)[nH]c23)c2ccccc12 | 320 | 1910 | 6 | –
37 | COc1cc(NC(=O)Nc2ccc(Cl)c(C(F)(F)F)c2)ccc1Oc1ccnc2[nH]c(=O)[nH]c12 | 6200 | 5500 | 25 | –
38 | Cn1c(=O)[nH]c2nccc(Oc3ccc(NC(=O)Nc4ccc(Cl)c(C(F)(F)F)c4)c4ccccc34)c21 | 1040 | 770 | 23 | –
